Test results: ChEMBL document CHEMBL4673269, “Discovery of S64315, a Potent and Selective Mcl-1 Inhibitor” (J Med Chem, 2020)
pIC50: −log10 of the molar value. Active and inactive are the calls of the source. The rule behind the calls is not given here.

What was measured:
[1] = molecular target: Induced myeloid leukemia cell differentiation protein Mcl-1 (Homo sapiens) (UniProt Q07820); experiment: Displacement of Bax BH3 domain from FLAG-tagged Mcl-1 (unknown origin) expressed in human Hela cells at 30 to 300 nM incubated for 2 hrs by immunoprecipitation assay; format: cell-based; settings: dose 30-300 nM
Outline: (§1)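 HeLa cells in DMEM with 10% FCS were transiently transfected with Flag-tagged Mcl-1, Bcl-xL or Bcl-2 vectors. 24 h later they were treated for 2 h and lysed (Hepes pH 7.5, 150 mM KCl, MgCl₂, EDTA, 0.4% Triton X100). Cleared lysates were immunoprecipitated with anti-Flag M2 beads. Inputs and IPs were immunoblotted for endogenous Bax, Bak and Flag.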

HuT78 = experiment: Antiproliferative activity against human HUT78 assessed as reduction in cell viability incubated for 3 days by Cell Titer Blue assay; format: functional, cell-based; settings: time 3.0 day
THP-1 [2] = experiment: Antiproliferative activity against human THP-1 assessed as reduction in cell viability incubated for 3 days by Cell Titer Blue assay; format: functional, cell-based; settings: time 3.0 day
[3] = Plasma protein binding in mouse assessed as unbound fraction; format: ADME, cell-free
[4] = Clearance in mouse at 12.5 mg/kg, iv formulated with 20 % HPBCD in water/ […]; format: ADME, organism-based; settings: in vivo
[5] = molecular target: Bcl-2-like protein 1 (Homo sapiens) (UniProt Q07817); experiment: Displacement of Bak BH3 domain from FLAG-tagged Bcl-xl (unknown origin) expressed in human Hela cells at 30 to 300 nM incubated for 2 hrs by immunoprecipitation assay; format: cell-based; settings: dose 30-300 nM; outline: as §1
MV4-11 = experiment: Antiproliferative activity against human MV411 assessed as reduction in cell viability incubated for 3 days by Cell Titer Blue assay; format: functional, cell-based; settings: time 3.0 day
[6] = molecular target: Bcl-2-like protein 1 (Homo sapiens) (UniProt Q07817); experiment: Displacement of Bax BH3 domain from FLAG-tagged Bcl-xl (unknown origin) expressed in human Hela cells at 30 to 300 nM incubated for 2 hrs by immunoprecipitation assay; format: cell-based; settings: dose 30-300 nM; outline: as §1
AMO1 [7] = experiment: Antitumor activity against human AMO1 xenografted in CB-17 SCID mouse assessed as tumor growth inhibition at 12.5 mg/kg, iv administered daily measured on day 10; format: functional; settings: 240 h, read-out: TGI
Outline: (§2)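 Female CB-17 SCID mice, 6−7 weeks old. 5 × 10⁶ AMO-1 cells in growth medium/Matrigel 50:50 injected subcutaneously in the right flank. Randomised at about 200 mm³, n = 8 to 10 per group. Dosed iv in 20% HPbCD–25 mM HCl, daily for 5 days or weekly for 4 weeks. Calipers 2−3 times weekly; volume = length × width²/2. TGI computed from median change in volume versus control; delay judged at median volume 500 mm³.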

AMO1 [8] = experiment: Antitumor activity against human AMO1 xenografted in CB-17 SCID mouse assessed as maximum tumor growth inhibition at 3.125 mg/kg, iv administered for 5 consecutive days measured post-last dose; format: functional; design: scale not given: the % may be the effect or the level left; settings: time 5 day; outline: as §2
OCI-Ly7 = experiment: Antiproliferative activity against human OCI-LY7 assessed as reduction in cell viability incubated for 3 days by Cell Titer Blue assay; format: functional, cell-based; settings: time 3.0 day
AMO1 [9] = experiment: Antitumor activity against human AMO1 cells xenografted in CB-17 SCID mouse assessed as tumor growth inhibition at […] mg/kg, iv administered for 5 consecutive days measured on day 4 relative to control; format: functional; settings: 120 h, time 5 day, read-out: TGI
AMO1 [10] = experiment: Antitumor activity against human AMO1 cells xenografted in CB-17 SCID mouse assessed as maximum tumor growth inhibition at […] mg/kg, iv administered as bolus dose for 5 consecutive days measured on day 4 relative to control; format: functional; design: scale not given: the % may be the effect or the level left; settings: time 5 day
SUD4 = experiment: Antiproliferative activity against human SU-DHL4 assessed as reduction in cell viability incubated for 3 days by Cell Titer Blue assay; format: functional, cell-based; settings: time 3.0 day
[11] = molecular target: Induced myeloid leukemia cell differentiation protein Mcl-1 (Homo sapiens) (UniProt Q07820); experiment: Stabilization of Mcl-1 in human HCT116 cells assessed as increase in Mcl-1 protein levels incubated for 16 hrs by western blot analysis; format: cell-based; settings: HCT-116, dose 0.3-10000 nM
Outline: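 HCT116 cells were seeded at 0.25×10⁶ per 35 mm dish in RPMI 1640 with 10% decomplemented FBS, 2 mM L-glutamine and 10 mM Hepes pH 7.4, at 37 °C and 5% CO₂. After 48 h they were dosed for 16 h and lysed in Hepes/KCl/MgCl₂/EDTA/1% NP40 buffer with inhibitors. Lysate (20 μg) was immunoblotted for Mcl-1, with actin as loading control.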

Daudi = experiment: Antiproliferative activity against human Daudi assessed as reduction in cell viability incubated for 3 days by Cell Titer Blue assay; format: functional, cell-based; settings: time 3.0 day
AMO1 [12] = experiment: Antitumor activity against human AMO1 xenografted in CB-17 SCID mouse assessed as tumor growth inhibition administered intravenously for 5 consecutive days measured post-last dose; format: functional; settings: time 5.0 day; outline: as §2
THP-1 [13] = experiment: Induction of apoptosis in human THP1 cells incubated for 2 hrs by annexin-V-FITC and propidium iodide staining based by flow cytometry; format: functional, cell-based
Outline: (§3)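 THP-1 cells, wild type or CRISPR BAX/BAK knockout (verified by Western blot), were treated for 2 h. They were washed in binding buffer (10 mM Hepes, 140 mM NaCl, 2.5 mM CaCl₂) and stained with annexin V-FITC and PI for 15 min at 20 °C in the dark. 10⁴ cells per sample were read by flow cytometry. Apoptotic plus necrotic cells were normalised to total cells. Two biological replicates; DMSO control.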

Cytochrome P450 2C8 = Cytochrome P450 2C8 (Homo sapiens, UniProt P10632); experiment: Drug metabolism assessed as CYP2C8 (unknown origin) mediated metabolism; format: ADME
[14] = molecular target: Induced myeloid leukemia cell differentiation protein Mcl-1 (Homo sapiens) (UniProt Q07820); experiment: Displacement of Bak BH3 domain from FLAG-tagged Mcl-1 (unknown origin) expressed in human Hela cells at 30 to 300 nM incubated for 2 hrs by immunoprecipitation assay; format: cell-based; settings: dose 30-300 nM; outline: as §1
Cytochrome P450 3A4 = Cytochrome P450 3A4 (Homo sapiens, UniProt P08684); experiment: Inhibition of CYP3A4 (unknown origin); format: ADME
Outline: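 High-throughput drug-drug interaction screen using human CYP450-transfected cells; IC50 determined for CYP3A4 inhibition.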

THP-1 [15] = experiment: Induction of apoptosis in Bax/Bak knockout human THP1 cells at 1 to 3000 nM incubated for 2 hrs by annexin-V-FITC and propidium iodide staining based by flow cytometry; format: functional, cell-based; settings: dose 1-3000 nM; outline: as §3
AMO1 [16] = experiment: Antitumor activity against human AMO1 cells xenografted in CB-17 SCID mouse assessed as time to reach tumor volume of 500 mm3 at […] mg/kg, iv administered as bolus dose for 5 consecutive days; format: functional; settings: time 5 day
MOLM-13 = experiment: Antiproliferative activity against human MOLM13 assessed as reduction in cell viability incubated for 3 days by Cell Titer Blue assay; format: functional, cell-based; settings: time 3.0 day
OCI-AML2 = experiment: Antiproliferative activity against human OCI-AML2 assessed as reduction in cell viability incubated for 3 days by Cell Titer Blue assay; format: functional, cell-based; settings: time 3.0 day
[17] = molecular target: Apoptosis regulator Bcl-2 (Homo sapiens) (UniProt P10415); experiment: Displacement of Bak BH3 domain from FLAG-tagged Bcl-2 (unknown origin) expressed in human Hela cells at 30 to 300 nM incubated for 2 hrs by immunoprecipitation assay; format: cell-based; settings: dose 30-300 nM; outline: as §1
[18] = Terminal half-life in mouse at 12.5 mg/kg, iv formulated with 20 % HPBCD in water/ […]; format: ADME, organism-based; settings: in vivo, read-out: beta t1/2 (converted)
[19] = molecular target: Voltage-gated inwardly rectifying potassium channel KCNH2 (Homo sapiens, UniProt Q12809); experiment: Inhibition of human ERG
Sequence of Voltage-gated inwardly rectifying potassium channel KCNH2 (Q12809 whole entry): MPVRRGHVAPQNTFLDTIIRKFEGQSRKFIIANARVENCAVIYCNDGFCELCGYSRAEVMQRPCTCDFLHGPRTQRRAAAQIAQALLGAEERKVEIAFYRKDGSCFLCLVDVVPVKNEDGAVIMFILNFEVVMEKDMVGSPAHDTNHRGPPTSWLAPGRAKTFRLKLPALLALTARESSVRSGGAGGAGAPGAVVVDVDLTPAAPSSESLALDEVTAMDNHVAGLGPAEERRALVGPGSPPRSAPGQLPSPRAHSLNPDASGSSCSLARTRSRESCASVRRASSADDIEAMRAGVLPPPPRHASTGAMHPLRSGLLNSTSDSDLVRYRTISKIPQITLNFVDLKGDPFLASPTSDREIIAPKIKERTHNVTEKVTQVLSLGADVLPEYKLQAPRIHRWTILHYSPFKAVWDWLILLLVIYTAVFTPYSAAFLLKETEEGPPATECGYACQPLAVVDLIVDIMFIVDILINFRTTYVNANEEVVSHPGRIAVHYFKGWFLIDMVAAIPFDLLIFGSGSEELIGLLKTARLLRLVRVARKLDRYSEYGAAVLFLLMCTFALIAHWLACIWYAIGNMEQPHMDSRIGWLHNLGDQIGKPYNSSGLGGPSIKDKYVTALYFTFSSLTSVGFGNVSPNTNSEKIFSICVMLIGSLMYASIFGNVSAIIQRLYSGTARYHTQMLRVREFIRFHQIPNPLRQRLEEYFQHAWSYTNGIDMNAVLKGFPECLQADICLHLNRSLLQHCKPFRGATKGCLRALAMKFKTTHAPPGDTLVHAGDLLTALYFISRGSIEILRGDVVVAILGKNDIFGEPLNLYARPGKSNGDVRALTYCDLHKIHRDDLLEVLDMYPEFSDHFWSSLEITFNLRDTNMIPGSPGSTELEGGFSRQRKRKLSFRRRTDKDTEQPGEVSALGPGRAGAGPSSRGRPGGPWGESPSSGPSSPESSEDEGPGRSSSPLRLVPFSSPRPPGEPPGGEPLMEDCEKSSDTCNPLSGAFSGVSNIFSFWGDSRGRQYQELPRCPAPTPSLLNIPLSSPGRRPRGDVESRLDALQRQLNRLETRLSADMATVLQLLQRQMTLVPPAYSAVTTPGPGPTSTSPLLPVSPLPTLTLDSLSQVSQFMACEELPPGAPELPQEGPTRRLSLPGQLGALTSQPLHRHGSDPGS

Sequence of Induced myeloid leukemia cell differentiation protein Mcl-1 (Homo sapiens) (Q07820 whole entry, the tested form may be a part): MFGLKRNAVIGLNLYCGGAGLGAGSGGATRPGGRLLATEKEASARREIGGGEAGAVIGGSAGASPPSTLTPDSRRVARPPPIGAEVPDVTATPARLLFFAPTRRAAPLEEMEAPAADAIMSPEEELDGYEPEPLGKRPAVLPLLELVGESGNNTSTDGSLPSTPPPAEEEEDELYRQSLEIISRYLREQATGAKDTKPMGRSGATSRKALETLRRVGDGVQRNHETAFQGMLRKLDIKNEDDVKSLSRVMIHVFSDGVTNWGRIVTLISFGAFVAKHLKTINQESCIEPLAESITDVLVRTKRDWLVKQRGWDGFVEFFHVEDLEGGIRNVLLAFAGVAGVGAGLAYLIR
Sequence of Bcl-2-like protein 1 (Homo sapiens) (Q07817 whole entry, the tested form may be a part): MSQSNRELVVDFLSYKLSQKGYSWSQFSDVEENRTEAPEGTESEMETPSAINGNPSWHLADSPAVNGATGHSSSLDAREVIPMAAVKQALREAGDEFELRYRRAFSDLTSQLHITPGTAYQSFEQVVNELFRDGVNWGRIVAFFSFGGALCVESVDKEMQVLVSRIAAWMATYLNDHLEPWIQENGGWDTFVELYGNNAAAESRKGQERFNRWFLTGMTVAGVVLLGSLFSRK
Sequence of Apoptosis regulator Bcl-2 (Homo sapiens) (P10415 whole entry, the tested form may be a part): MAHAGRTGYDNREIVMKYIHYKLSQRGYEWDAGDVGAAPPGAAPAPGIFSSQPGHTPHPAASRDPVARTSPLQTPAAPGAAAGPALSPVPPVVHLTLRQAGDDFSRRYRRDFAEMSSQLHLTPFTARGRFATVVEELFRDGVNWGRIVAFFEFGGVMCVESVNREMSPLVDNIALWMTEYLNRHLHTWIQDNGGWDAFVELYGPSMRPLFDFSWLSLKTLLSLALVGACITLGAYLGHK
Sequence of Cytochrome P450 2C8 (P10632 whole entry, the tested form may be a part): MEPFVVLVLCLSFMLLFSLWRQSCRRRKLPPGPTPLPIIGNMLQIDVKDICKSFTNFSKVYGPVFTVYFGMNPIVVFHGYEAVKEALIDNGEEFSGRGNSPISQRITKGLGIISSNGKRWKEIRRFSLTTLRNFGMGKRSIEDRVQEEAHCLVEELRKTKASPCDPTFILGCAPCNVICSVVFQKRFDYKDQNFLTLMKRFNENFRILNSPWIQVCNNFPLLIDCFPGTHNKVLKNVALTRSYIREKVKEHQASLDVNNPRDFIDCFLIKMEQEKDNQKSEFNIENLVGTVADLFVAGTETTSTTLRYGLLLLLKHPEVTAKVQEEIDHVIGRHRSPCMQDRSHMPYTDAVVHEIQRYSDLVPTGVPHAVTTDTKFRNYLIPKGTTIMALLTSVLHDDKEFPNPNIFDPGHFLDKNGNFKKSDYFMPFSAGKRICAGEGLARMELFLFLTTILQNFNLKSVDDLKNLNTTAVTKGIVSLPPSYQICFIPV
Sequence of Cytochrome P450 3A4 (P08684 whole entry): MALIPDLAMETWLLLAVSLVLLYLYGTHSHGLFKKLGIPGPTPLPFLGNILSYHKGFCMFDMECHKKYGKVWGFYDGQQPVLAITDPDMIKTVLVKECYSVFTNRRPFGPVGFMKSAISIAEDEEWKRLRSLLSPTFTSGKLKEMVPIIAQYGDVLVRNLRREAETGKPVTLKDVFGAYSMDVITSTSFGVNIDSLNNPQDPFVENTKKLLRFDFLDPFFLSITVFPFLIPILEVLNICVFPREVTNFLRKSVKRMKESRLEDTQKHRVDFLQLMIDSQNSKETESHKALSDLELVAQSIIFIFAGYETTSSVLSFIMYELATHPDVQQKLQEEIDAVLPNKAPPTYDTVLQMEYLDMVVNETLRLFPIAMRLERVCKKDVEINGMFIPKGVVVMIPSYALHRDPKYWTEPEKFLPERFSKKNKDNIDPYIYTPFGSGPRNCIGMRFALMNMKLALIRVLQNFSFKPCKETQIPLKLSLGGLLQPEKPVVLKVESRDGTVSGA

In the case of `COc1ccccc1-c1nccc(COc2ccccc2C[C@@H](Oc2ncnc3sc(-c4ccc(F)cc4)c(-c4ccc(OCCN5CCN(C)CC5)c(Cl)c4C)c23)C(=O)O)n1`, the Activity [1] was “Active”, the Activity (HuT78) was “Active” and the Activity (THP-1 [2]) was “Active”. For the same compound, the Fu [3] was 0.04%, the clearance [4] was 6 mL/min/kg and the Activity [5] was “inactive”. The Activity (MV4-11) was “Active”, the Activity [6] was “inactive” and the inhibition in vivo at 12.5 mg/kg (AMO1 [7]) was 112%. For the same compound, the Activity (AMO1 [8]) was 89.1%, the Activity (OCI-Ly7) was “Active” and the inhibition in vivo at […] (AMO1 [9]) was 190%. The Activity (AMO1 [10]) was 189.5%, the Activity (SUD4) was “Active” and the Activity [11] was “Dose-dependent effect”. For the same compound, the Activity (Daudi) was “Active”, the Activity (AMO1 [12]) was “Dose-dependent effect” and the Activity (THP-1 [13]) was “Dose-dependent effect”. For the same compound, the Drug metabolism (Cytochrome P450 2C8) was “Metabolite_Detected”, the Activity [14] was “Active” and the pIC50 (Cytochrome P450 3A4) was 5.74. The Activity (THP-1 [15]) was “inactive”, the Time (AMO1 [16]) was 38 days and the Activity (MOLM-13) was “Active”. The Activity (OCI-AML2) was “Active”, the Activity [17] was “inactive” and the half-life [18] was 5 h. It also gave a pIC50 [19] of under 5.52.
